For seven molecules, inhibition results are on record in ChEMBL document CHEMBL4014271, “Trimeric and Tetrameric A-Type Procyanidins from Peanut Skins” (2017).

Common to all, as to format: functional
For assay [1], the system named is RAW264.7. Briefly: Anti-inflammatory activity in mouse RAW264.7 cells assessed as inhibition of LPS-induced TNFalpha secretion at 10 ug/ml preincubated for 1 hr followed by LPS stimulation for 23 hrs by ELISA relative to control. The procedure, abridged:
(§1)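 RAW264.7 murine macrophages were grown in DMEM with 10% FBS at 37 °C in 5% CO2 and seeded at 5 × 10^5 to 80−90% confluence. Procyanidins in sterile water were added at 10, 50 or 100 μg/mL for 1 h. LPS (E. coli 0111:B4, 1 μg/mL) followed for 23 h. TNF-α in the collected medium was measured by ELISA and reported as % inhibition of LPS-dependent secretion.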
(In an ELISA, binding on a coated surface is turned into a signal by an enzyme label.)

The subject of assay [2] is RAW264.7. Kind of assay: Anti-inflammatory activity in mouse RAW264.7 cells assessed as inhibition of LPS-induced TNFalpha secretion at 50 ug/ml preincubated for 1 hr followed by LPS stimulation for 23 hrs by ELISA relative to control. The procedure, abridged:
as §1

Assay [3] concerns RAW264.7. Briefly: Anti-inflammatory activity in mouse RAW264.7 cells assessed as inhibition of LPS-induced TNFalpha secretion at 100 ug/ml preincubated for 1 hr followed by LPS stimulation for 23 hrs by ELISA relative to control. The method in brief: as §1

The source made the active and inactive calls. The rule behind the calls is not given here.

As to `Oc1cc(O)c2c(c1)O[C@H](c1ccc(O)c(O)c1)[C@H](O)[C@H]2c1c(O)cc2c(c1O)[C@@H]1c3c(cc(O)c4c3O[C@H](c3ccc(O)c(O)c3)[C@@H](O)C4)O[C@](c3ccc(O)c(O)c3)(O2)[C@@H]1O`, the inhibition (usually the percentage by which the read-out fell short of the control) at 10 µg/mL in the assay with RAW264.7 [1] was 0%. In the assay with RAW264.7 [2], the inhibition at 50 µg/mL amounted to 89.7%. For the same molecule, the inhibition at 100 µg/mL in the assay on RAW264.7 [3] was 100%.
Consider `Oc1cc(O)c2c(c1)O[C@@H](c1ccc(O)c(O)c1)[C@@H](O)[C@H]2c1c(O)cc(O)c2c1O[C@@]1(c3ccc(O)c(O)c3)Oc3cc(O)c4c(c3[C@@H]2[C@H]1O)O[C@H](c1ccc(O)c(O)c1)[C@@H](O)C4`, for which the inhibition result in the assay with RAW264.7 [3] was “inactive”.
Regarding `Oc1cc(O)c2c(c1)O[C@@]1(c3ccc(O)c(O)c3)Oc3cc(O)c4c(c3[C@@H]2[C@H]1O)O[C@H](c1ccc(O)c(O)c1)[C@H](O)[C@H]4c1c(O)cc2c(c1O)[C@@H]1c3c(cc(O)c4c3O[C@H](c3ccc(O)c(O)c3)[C@@H](O)C4)O[C@](c3ccc(O)c(O)c3)(O2)[C@@H]1O`, the inhibition at 10 µg/mL in the assay on RAW264.7 [1] amounted to 4.26%. Further, the inhibition at 50 µg/mL in the assay with RAW264.7 [2] came out at 71.2%. In addition, the inhibition at 100 µg/mL with RAW264.7 [3] worked out at 98.6%.
As to `Oc1cc(O)c2c(c1)O[C@@]1(c3ccc(O)c(O)c3)Oc3cc(O)c4c(c3[C@@H]2[C@H]1O)O[C@H](c1ccc(O)c(O)c1)[C@@H](O)C4`, in the assay with RAW264.7 [3], the inhibition result is “inactive”.
As to `Oc1cc(O)c2c(c1)O[C@@]1(c3ccc(O)c(O)c3)Oc3cc(O)c4c(c3[C@@H]2[C@H]1O)O[C@H](c1ccc(O)c(O)c1)[C@H](O)[C@H]4c1c(O)cc2c(c1O)C[C@H](O)[C@@H](c1ccc(O)c(O)c1)O2`, the inhibition at 10 µg/mL with RAW264.7 [1] worked out at 28.6%. Also, in the assay on RAW264.7 [2], the inhibition at 50 µg/mL amounted to 99.4%. Also, the inhibition at 100 µg/mL with RAW264.7 [3] was determined as 100%.
For `Oc1cc(O)c2c(c1)O[C@@]1(c3ccc(O)c(O)c3)Oc3cc(O)c4c(c3[C@@H]2[C@H]1O)O[C@H](c1ccc(O)c(O)c1)[C@H](O)[C@H]4c1c(O)cc2c(c1O)[C@@H]1c3c(cc(O)c4c3O[C@H](c3ccc(O)c(O)c3)[C@H](O)C4)O[C@](c3ccc(O)c(O)c3)(O2)[C@@H]1O`, in that order: 82.2%, 100% and 100%.
As for `Oc1cc(O)c2c(c1)O[C@@]1(c3ccc(O)c(O)c3)Oc3cc(O)c4c(c3[C@@H]2[C@H]1O)O[C@@]1(c2ccc(O)c(O)c2)Oc2cc(O)c3c(c2[C@@H]4[C@H]1O)O[C@H](c1ccc(O)c(O)c1)[C@@H](O)C3`, the inhibition at 10 µg/mL in the assay on RAW264.7 [1] is 6.28%. For the same molecule, the inhibition at 50 µg/mL with RAW264.7 [2] is 78.8%. In the assay with RAW264.7 [3], the inhibition at 100 µg/mL is 100%.
